Experimental data published in paper PMC3747510 (Scientific Reports, 2013).
≈ marks a conversion by molar mass, not a printed value.

Columns and labels:
MetRS2 = conditions: cited from earlier work
S. pneumoniae = test: Broth microdilution MIC, S. pneumoniae; format: cell-based; conditions: Streptococcus pneumoniae, 24 h, read-out: MIC, Bacteria, S. pneumoniae
Procedure, shortened: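 S. pneumoniae clinical isolate, from paediatric community-acquired pneumonia. CLSI M7-A7 broth microdilution in Mueller Hinton broth with 2.5% lysed sheep blood, inoculum about 2 × 10^8 CFU/mL. Serial test-compound dilutions, 37°C for 24 h. MIC was the lowest concentration suppressing visible growth.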

MIC (S. pneumoniae) [µg/mL]	Structure (SMILES)	Activity towards MetRS2 (MetRS2)
–	C=C(F)c1sc(CNCCCNc2cc(O)c3ccccc3n2)c(C)c1Br [REP8839]	no activity
0.0625 (≈ 0.179 µM)	CC1(C)S[C@@H]2[C@H](NC(=O)[C@H](N)c3ccccc3)C(=O)N2[C@H]1C(=O)O [Ampicillin, reference compound]	–
